Laboratory results as given in ChEMBL document CHEMBL4610103, “Oleanane Triterpenoids from the Leaves of Gymnema inodorum and Their Insulin Mimetic Activities” (J Nat Prod, 2020).
Activity calls are given as the source filed them.

Legend:
Format in all cases: functional, cell-based
3T3-L1 [1] = assay: Induction of glucose uptake in mouse 3T3L1 cells assessed as increase in 2-NBDG uptake at 20 uM after 1 hr by fluorescence method
Method in brief: (§1)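 Differentiated 3T3-L1 adipocytes switched to glucose-free medium containing 100 nM insulin, test compounds (20 μM single dose, or 5, 10 and 20 μM) and 50 μM 2-NBDG. Cells washed twice with PBS and lysed in 1% Triton X-100/0.1 M K3PO4 in PBS. Fluorescence read at ex 450/em 535 nm. Means ± SD of three independent experiments, each in triplicate. DMSO vehicle control; insulin positive control.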

3T3-L1 [2] = assay: Induction of glucose uptake in mouse 3T3L1 cells assessed as increase in 2-NBDG uptake at 20 uM after 1 hr by fluorescence microscopy
Method in brief: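 Differentiated 3T3-L1 adipocytes treated with 20 μM compound in the presence of 2-NBDG. Green fluorescence inside cells was imaged by fluorescence microscopy to follow 2-NBDG transport. Signals expressed as means ± SD (n = 3). DMSO negative control; insulin positive control.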

3T3-L1 [3] = assay: Induction of glucose uptake in mouse 3T3L1 cells assessed as increase in 2-NBDG uptake after 1 hr by fluorescence method; method in brief: as §1

Measured: Activity

CC1(C)CC[C@]2(C)[C@@H](O)C[C@]3(C)C(=CC[C@@H]4[C@@]5(C)CC[C@H](O[C@@H]6O[C@H](C(=O)O)[C@@H](O)[C@H](O)[C@H]6O[C@@H]6O[C@H](CO)[C@@H](O)[C@H](O)[C@H]6O)C(C)(C)[C@@H]5CC[C@]43C)[C@@H]2C1
active: 3T3-L1 [1] | 3T3-L1 [2] | 3T3-L1 [3] Dose-dependent effect

CNc1ccccc1C(=O)O[C@H]1CC(C)(C)C[C@H]2C3=CC[C@@H]4[C@@]5(C)CC[C@H](O[C@@H]6O[C@H](C(=O)O)[C@@H](O)[C@H](O)[C@H]6O)[C@@](C)(CO)[C@@H]5CC[C@@]4(C)[C@]3(C)C[C@H](O)[C@@]12CO
active: 3T3-L1 [1] | 3T3-L1 [2] | 3T3-L1 [3] Dose-dependent effect

CC1(C)C[C@H](OC(=O)c2ccccc2)[C@]2(CO)[C@@H](O)C[C@]3(C)C(=CC[C@@H]4[C@@]5(C)CC[C@H](O[C@@H]6O[C@H](C(=O)O)[C@@H](O)[C@H](O)[C@H]6O)[C@@](C)(CO)[C@@H]5CC[C@]43C)[C@@H]2C1
active: 3T3-L1 [1] | 3T3-L1 [2] | 3T3-L1 [3] Dose-dependent effect
